Experimental data from publication PMC5599375 (Journal of medicinal chemistry, 2017).
In brackets after ≈: the same amount, converted by molar mass. Entries after “also recorded” stand apart in the source; their conditions may differ. Read-outs that look alike come from different tables or passages of the source.

Columns and labels:
NDM-1 [1] = target: T1, NDM-1 (Klebsiella pneumoniae, UniProt C7C422); conditions: for Zn(II) content of NDM-1 after incubation and dialysis: NDM-1 8 μM, 50 mM HEPES pH 7.5
[2] = Control titration of L-tryptophan fluorescence; conditions: 2 μM L-tryptophan
NDM-1 [3] = target: T1, NDM-1; test: NDM-1 IC50, fluorescent fluorocillin assay; type: biochemical
MMP-2 = target: T2, MMP-2 (Homo sapiens, UniProt P08253); test: MMP-2 inhibition, OmniMMP fluorogenic substrate; type: biochemical; conditions: at 10 μM
T2 sequence (P08253 110-660): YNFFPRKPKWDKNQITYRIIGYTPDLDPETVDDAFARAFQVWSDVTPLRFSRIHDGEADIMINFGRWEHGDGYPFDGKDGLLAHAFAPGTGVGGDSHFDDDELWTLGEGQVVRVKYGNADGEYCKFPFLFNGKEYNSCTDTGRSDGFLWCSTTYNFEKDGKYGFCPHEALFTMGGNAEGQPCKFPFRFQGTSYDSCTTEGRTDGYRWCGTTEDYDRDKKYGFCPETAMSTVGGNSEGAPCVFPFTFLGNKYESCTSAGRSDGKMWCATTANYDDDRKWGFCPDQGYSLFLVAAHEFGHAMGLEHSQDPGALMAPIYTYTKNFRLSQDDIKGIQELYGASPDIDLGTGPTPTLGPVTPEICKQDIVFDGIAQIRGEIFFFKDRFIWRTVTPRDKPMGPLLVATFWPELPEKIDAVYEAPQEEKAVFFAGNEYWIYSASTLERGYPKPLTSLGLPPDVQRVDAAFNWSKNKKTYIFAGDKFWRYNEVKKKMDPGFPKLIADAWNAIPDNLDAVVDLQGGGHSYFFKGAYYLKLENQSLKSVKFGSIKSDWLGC
How it was run: (§1)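 Human recombinant MMP-2 (1.16 U/well) or MMP-12 (0.007 U/well) was preincubated with test compound (1 mM–5 μM range) for 30 min at 37 °C in 50 mM HEPES, 10 mM CaCl2, 0.05% Brij-35, pH 7.5. The reaction was started with 4 μM OmniMMP substrate (Mca-Pro-Leu-Gly-Leu-Dpa-Ala-Arg-NH2), and the fluorescence increase was monitored over 20 min (ex 320/em 400 nm). No-inhibitor wells were set to 100% and 200 μM NSA to 0%; run in triplicate.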

MMP-12 = MMP-12 (Homo sapiens, UniProt P39900); test: MMP-12 inhibition, OmniMMP fluorogenic substrate; type: biochemical; conditions: at 10 μM
How it was run: as §1

HDAC-1 = HDAC-1 (Homo sapiens, UniProt Q13547); test: HDAC-1 inhibition, fluorescence assay; type: biochemical; conditions: at 10 μM
How it was run: (§2)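 After 5 min preincubation, 20 μM HDAC substrate 3 was added for 30 min at 37 °C, then developer for 15 min at room temperature. Fluorescence ex 360/em 460 nm was read. No-inhibitor wells were set to 100% and 200 μM SAHA to 0%; run in triplicate.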

HDAC-6 = target: T3, HDAC-6 (Homo sapiens, UniProt Q9UBN7); test: HDAC-6 inhibition, fluorescence assay; type: biochemical; conditions: at 10 μM
T3 sequence (Q9UBN7 1-1215): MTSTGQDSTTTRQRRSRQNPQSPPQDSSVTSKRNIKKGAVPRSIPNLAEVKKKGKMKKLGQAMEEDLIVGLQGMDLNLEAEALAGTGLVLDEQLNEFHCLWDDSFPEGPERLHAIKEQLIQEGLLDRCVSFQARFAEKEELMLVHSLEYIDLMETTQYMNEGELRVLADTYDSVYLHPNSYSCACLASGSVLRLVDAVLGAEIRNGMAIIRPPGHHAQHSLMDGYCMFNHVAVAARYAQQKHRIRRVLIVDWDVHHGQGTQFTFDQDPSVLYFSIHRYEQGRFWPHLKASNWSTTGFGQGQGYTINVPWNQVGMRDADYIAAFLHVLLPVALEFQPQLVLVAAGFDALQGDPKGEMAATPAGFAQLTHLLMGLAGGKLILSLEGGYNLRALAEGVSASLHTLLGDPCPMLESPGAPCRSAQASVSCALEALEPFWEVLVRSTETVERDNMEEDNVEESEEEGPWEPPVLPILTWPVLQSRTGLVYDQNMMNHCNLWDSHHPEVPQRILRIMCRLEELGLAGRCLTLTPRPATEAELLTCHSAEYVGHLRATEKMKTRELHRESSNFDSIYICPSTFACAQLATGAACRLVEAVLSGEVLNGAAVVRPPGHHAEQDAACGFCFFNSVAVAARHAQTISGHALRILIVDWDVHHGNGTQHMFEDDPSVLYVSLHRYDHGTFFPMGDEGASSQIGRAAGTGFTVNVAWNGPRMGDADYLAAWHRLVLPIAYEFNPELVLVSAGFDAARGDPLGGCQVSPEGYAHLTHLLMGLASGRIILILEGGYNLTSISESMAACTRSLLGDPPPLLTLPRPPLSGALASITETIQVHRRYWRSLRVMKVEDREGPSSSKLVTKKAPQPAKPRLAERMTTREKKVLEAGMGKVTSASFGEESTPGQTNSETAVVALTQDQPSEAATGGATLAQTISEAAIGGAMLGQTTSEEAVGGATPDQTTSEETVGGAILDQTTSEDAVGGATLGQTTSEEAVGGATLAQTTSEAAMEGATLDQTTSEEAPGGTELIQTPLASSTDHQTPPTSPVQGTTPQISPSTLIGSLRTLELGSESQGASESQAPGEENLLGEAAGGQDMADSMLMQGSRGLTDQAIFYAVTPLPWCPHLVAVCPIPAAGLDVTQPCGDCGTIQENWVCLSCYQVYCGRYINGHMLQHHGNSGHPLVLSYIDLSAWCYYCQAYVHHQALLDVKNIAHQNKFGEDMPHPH
How it was run: as §2

[4] = target: Human carbonic anhydrase II (Homo sapiens, UniProt P00918); test: hCAII inhibition, p-nitrophenyl acetate assay; type: biochemical
How it was run: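 Esterase activity was started with 500 μM p-nitrophenyl acetate and followed at 405 nm for 15 min. No-inhibitor wells were set to 100% and 50 μM benzene sulfonamide to 0%; run in triplicate.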

[5] = system: Zn(II)-dependent metalloenzymes (HDACs, MMPs, CAs); test: Panel of Zn; type: biochemical; conditions: 50 – 100 μM; data not shown
NDM-1 [6] = target: T1, NDM-1; test: NDM-1 IC50 variation with exogenous Zn; type: biochemical; conditions: Figure S3
NDM-1 [7] = target: T1, NDM-1; type: binding; conditions: 2 μM NDM-1, up to 32 μM compound
[8] = system: E. coli and K. pneumoniae clinical isolates expressing blaNDM-1; test: organism not typed; type: cell-based
HEK293 cells = test: Cytotoxicity assay; type: cell-based, human; conditions: concentrations relevant to the MIC studies; 4 and 24 h
[9] = system: clinical E. coli isolates expressing blaNDM-1; test: microbe, parasite or virus in culture; type: cell-based; conditions: Escherichia coli
[10] = system: clinical K. pneumoniae isolates expressing blaNDM-1; test: microbe, parasite or virus in culture; type: cell-based; conditions: Klebsiella pneumoniae

T1 sequence (C7C422 29-270 limits assumed): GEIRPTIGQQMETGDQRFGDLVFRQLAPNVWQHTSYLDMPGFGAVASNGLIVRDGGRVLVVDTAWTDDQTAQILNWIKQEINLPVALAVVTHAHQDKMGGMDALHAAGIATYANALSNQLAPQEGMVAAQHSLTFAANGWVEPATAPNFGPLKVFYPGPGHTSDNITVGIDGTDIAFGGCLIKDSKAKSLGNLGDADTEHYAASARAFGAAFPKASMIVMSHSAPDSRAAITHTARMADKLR
HDAC-1, sequence (Q13547 whole entry): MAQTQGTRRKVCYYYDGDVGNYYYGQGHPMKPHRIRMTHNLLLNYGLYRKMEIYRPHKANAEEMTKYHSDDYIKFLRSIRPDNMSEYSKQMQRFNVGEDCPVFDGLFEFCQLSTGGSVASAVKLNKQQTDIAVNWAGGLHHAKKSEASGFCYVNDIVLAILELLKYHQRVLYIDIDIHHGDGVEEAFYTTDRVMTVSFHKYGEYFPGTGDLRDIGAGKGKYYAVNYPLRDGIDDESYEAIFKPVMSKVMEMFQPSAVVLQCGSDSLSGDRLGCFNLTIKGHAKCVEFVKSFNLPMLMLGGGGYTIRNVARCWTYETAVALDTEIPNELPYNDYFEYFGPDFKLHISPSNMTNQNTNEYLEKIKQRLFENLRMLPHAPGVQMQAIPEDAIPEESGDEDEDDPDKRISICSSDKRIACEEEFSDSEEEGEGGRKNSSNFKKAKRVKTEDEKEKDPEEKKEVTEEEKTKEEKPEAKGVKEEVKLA
MMP-12, sequence (P39900 106-470): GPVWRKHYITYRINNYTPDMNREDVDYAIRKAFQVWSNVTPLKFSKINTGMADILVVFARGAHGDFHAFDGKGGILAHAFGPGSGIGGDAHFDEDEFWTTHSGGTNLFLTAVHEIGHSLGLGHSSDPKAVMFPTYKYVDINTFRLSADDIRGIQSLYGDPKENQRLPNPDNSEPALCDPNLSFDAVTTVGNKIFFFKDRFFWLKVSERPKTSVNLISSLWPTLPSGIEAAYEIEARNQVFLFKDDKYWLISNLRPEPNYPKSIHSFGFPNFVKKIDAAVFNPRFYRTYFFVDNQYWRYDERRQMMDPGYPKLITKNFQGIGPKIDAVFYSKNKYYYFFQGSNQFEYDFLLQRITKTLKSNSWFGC

SMILES: C[C@H](CS)C(=O)N1CCC[C@H]1C(=O)O [L-Captopril]
- Zn(II) content of NDM-1 after incubation and dialysis (NDM-1 [1]): did not change
- reduction of fluorescence emission of L-tryptophan [2]: no change

SMILES: O=C(O)CN(CCN(CC(=O)O)CC(=O)O)CC(=O)O [EDTA, ethylenediaminetetraacetic acid]
- reduction of fluorescence emission of L-tryptophan [2]: no change

SMILES: Nc1cccc(-c2cc(C(=O)O)nc(C(=O)O)c2)c1 [Compound 36, 4-(3-Aminophenyl)pyridine-2,6-dicarboxylic acid]
- ligand efficiency (NDM-1 [3]): 0.5 kcal/mol/non-H atom
- fold improvement in inhibition compared to DPA (NDM-1 [3]; fluorescent assay): 4 fold
- Percent inhibition of MMP-2 (MMP-2): some inhibition
- Percent inhibition of MMP-12 (MMP-12): some inhibition
- Percent inhibition of HDAC-1 (HDAC-1): did not show inhibition; also recorded: No inhibition
- Percent inhibition of HDAC-6 (HDAC-6): did not show inhibition; also recorded: No inhibition
- selectivity for NDM-1 over human CAII [4]: at least 500 fold
- Percent inhibition of hCAII ([4]; at 10 μM): did not show inhibition; also recorded: No inhibition
- inhibition of Zn(II) metalloenzymes at higher concentrations [5]: < 50%
- effect of exogenous Zn(II) in the assay buffer on NDM-1 inhibition (NDM-1 [6]): little impact on the IC50 value
- Zn(II) content of NDM-1 after incubation and dialysis (NDM-1 [1]): no significant removal of Zn(II)
- Zn(II) removed from NDM-1 (NDM-1 [1]; ~24 μM compound): 10–20%
- quenching of intrinsic tryptophan fluorescence of NDM-1 (NDM-1 [7]): 50–60%
- effect on bacterial growth of compound alone ([8]; 36 alone (100 mg/L), all E. coli and K. pneumoniae strains): no effect on growth
- toxicity to HEK293 cells (growth, morphology, viability) (HEK293 cells): not adversely effected; also recorded: did not exhibit cytotoxicity; also recorded: no toxicity was observed

SMILES: O=C(O)c1cccc(C(=O)O)n1 [DPA, 2,6-dipicolinic acid]
- effect of exogenous Zn(II) in the assay buffer on NDM-1 inhibition (NDM-1 [6]): diminishes the inhibition activity
- Zn(II) content of NDM-1 after incubation and dialysis (NDM-1 [1]): significant loss in Zn(II) content

SMILES: C[C@@H](O)[C@H]1C(=O)N2C(C(=O)O)=C(SCCN=CN)C[C@H]12 [Imipenem, imipenem]
- MIC ([9]; read-out: MIC, imipenem, E. coli isolate Ah8.71): 16 µg/mL (≈ 53.4 µM)
- MIC ([9]; read-out: MIC, imipenem, E. coli isolate Ah8.73): 16 µg/mL (≈ 53.4 µM)
- MIC ([9]; read-out: MIC, imipenem, E. coli isolate Ah8.75): 16 µg/mL (≈ 53.4 µM)
- MIC ([9]; read-out: MIC, imipenem, E. coli isolate Ch8.68): 16 µg/mL (≈ 53.4 µM)
- MIC ([9]; read-out: MIC, imipenem, E. coli isolate Ch8.69): 4 µg/mL (≈ 13.4 µM)
- MIC ([9]; read-out: MIC, imipenem, E. coli isolate Ch8.70): 16 µg/mL (≈ 53.4 µM)
- MIC ([9]; read-out: MIC, imipenem, E. coli isolate Ch8.72): 16 µg/mL (≈ 53.4 µM)
- MIC ([10]; read-out: MIC, imipenem, K. pneumoniae isolate Cm1.62): 16 µg/mL (≈ 53.4 µM)
- MIC ([10]; read-out: MIC, imipenem, K. pneumoniae isolate Cm1.63): 8 µg/mL (≈ 26.7 µM)
- MIC ([10]; read-out: MIC, imipenem, K. pneumoniae isolate Pd1.48): 8 µg/mL (≈ 26.7 µM)
- MIC ([10]; read-out: MIC, imipenem, K. pneumoniae isolate Pd1.49): 4 µg/mL (≈ 13.4 µM)
- MIC ([10]; read-out: MIC, imipenem, K. pneumoniae isolate Pd1.50): 8 µg/mL (≈ 26.7 µM)
- MIC ([10]; read-out: MIC, imipenem, K. pneumoniae isolate Pd1.53): 8 µg/mL (≈ 26.7 µM)
- MIC ([10]; read-out: MIC, imipenem, K. pneumoniae isolate Pd1.54): 8 µg/mL (≈ 26.7 µM)
- MIC ([10]; read-out: MIC, imipenem, K. pneumoniae isolate Pd1.55): 8 µg/mL (≈ 26.7 µM)
- MIC ([8]; read-out: MICs of imipenem alone): 4 to 16 µg/mL (≈ 13.4 to 53.4 µM)
